Data set [1] is classed as physicochemical, mice. Particulars: for Accuracy (RE, %) 25°C for 6 h / Accuracy (RE, %) Frozen for 30 days: stability in mice plasma/blood QC sample; for Accuracy (RE, %) Frozen for 30 days: −80°C; for Accuracy (RE, %) 4°C for 24 h: stability, extracted QC sample in auto-sampler. An outline of the steps: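 Blank mouse blood spiked with analytes and vitamin C, then extracted with methanol containing daidzein internal standard (0.5 μM) by 1 min vortex. Spun at 20,000 × g for 15 min and dried under air. Three replicates per QC level were held unextracted at 25°C for 6 h, at −80°C for 30 days, or extracted in the 4°C autosampler for 24 h. Analysed by UPLC-MS/MS (C18, formic acid/acetonitrile, positive MRM); accuracy as RE.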

The nature of data set [2]: in vivo. The data set is classed as in vivo, A/J mice. Particulars: for Tmax / AUC(0-inf) / AUC(0-t) / Cmax / half-life: male, A/J, mouse, whole blood, po; for detected in the blood: mice, oral XCHT extract 0.5 g/kg; for concentration in the PK study: A/J mice, oral XCHT 500 mg/kg, blood.

Where two headings read alike, the source gives them in different places.

For `O=c1c(O)c(-c2ccc(O)c(O)c2)oc2cc(O)cc(O)c12` [quercetin, quecertin], the “Accuracy (RE, %) 25°C for 6 h” value in data set [1] (spiked concentration 3.9) is recorded as −4.8%; in data set [1] (spiked concentration 62.5), −12.9%; in data set [1] (spiked concentration 500), 10.1%. Besides, the results for the “Accuracy (RE, %) Frozen for 30 days” value in data set [1] (spiked concentration 3.9), in data set [1] (spiked concentration 62.5) and in data set [1] (spiked concentration 500) were −2.6%, 4.8% and 14.7%, respectively. The “Accuracy (RE, %) 4°C for 24 h” value in data set [1] (spiked concentration 3.9) was −1.3%; in data set [1] (spiked concentration 62.5), 5.12%; in data set [1] (spiked concentration 500), 14.72%.
Turning to `COc1c(O)cc(O)c2c(=O)cc(-c3ccccc3)oc12` [Wogonin, wogonin], in data set [2] (0.5 g/kg), the time of peak concentration (Tmax) was 0.17 ± 0.09 h. Further, in data set [2] (500 mg/kg), the AUC(0-inf) stood at 0.116 ± 0.0822 µM·h, the AUC(0-t) amounted to 0.11 ± 0.0878 µM·h, the maximum concentration (Cmax) turned out to be 18.8 ± 6.27 nM and the time to peak (Tmax) came to 0.167 h. The molecule also had a half-life in data set [2] (500 mg/kg) of 6.16 ± 4.85 h. In addition, in data set [1] (spiked concentration 3.9), the “Accuracy (RE, %) 25°C for 6 h” value was 11.4%; the “Accuracy (RE, %) Frozen for 30 days” value was found to be 8.4%; the “Accuracy (RE, %) 4°C for 24 h” value is 9.2%. Further, in data set [1] (spiked concentration 62.5), the “Accuracy (RE, %) 25°C for 6 h” value is on record as 9.5%; the “Accuracy (RE, %) Frozen for 30 days” value worked out at 15%; the “Accuracy (RE, %) 4°C for 24 h” value turned out to be 14.8%. Besides, in data set [1] (spiked concentration 500), the “Accuracy (RE, %) 25°C for 6 h” value is on record as 3.1%; the “Accuracy (RE, %) Frozen for 30 days” value was determined as 10.3%; the “Accuracy (RE, %) 4°C for 24 h” value came to 13.5%.
Consider `CC(C)=CCC[C@](C)(O[C@@H]1O[C@H](CO)[C@@H](O)[C@H](O)[C@H]1O)[C@H]1CC[C@]2(C)[C@@H]1[C@H](O)C[C@@H]1[C@@]3(C)CC[C@H](O)C(C)(C)[C@@H]3[C@@H](O[C@@H]3O[C@H](CO)[C@@H](O)[C@H](O)[C@H]3O[C@@H]3O[C@@H](C)[C@H](O)[C@@H](O)[C@H]3O)C[C@]12C` [Re, ginsenoside Re], for which, in data set [2] (500 mg/kg), the AUC(0-inf) turned out to be 0.045 ± 0.0289 µM·h, the exposure AUC(0-t) worked out at 0.0423 ± 0.0265 µM·h, the Cmax worked out at 50.2 ± 40.1 nM and the time to peak (Tmax) turned out to be 0.25 h. Moreover, the half-life in data set [2] (500 mg/kg) is 2.72 ± 2.15 h. Also, the “detected in the blood” value in data set [2] is recorded as “detected”. Also, in data set [1] (spiked concentration 3.9), the “Accuracy (RE, %) 25°C for 6 h” value is on record as 10.1%; the “Accuracy (RE, %) Frozen for 30 days” value was found to be 10.4%; the “Accuracy (RE, %) 4°C for 24 h” value is recorded as −5.4%. In addition, in data set [1] (spiked concentration 62.5), the “Accuracy (RE, %) 25°C for 6 h” value is given as 8.8%; the “Accuracy (RE, %) Frozen for 30 days” value came out at 9.7%; the “Accuracy (RE, %) 4°C for 24 h” value was 13.76%. In addition, in data set [1] (spiked concentration 500), the “Accuracy (RE, %) 25°C for 6 h” value is −0.3%; the “Accuracy (RE, %) Frozen for 30 days” value stood at 8.9%; the “Accuracy (RE, %) 4°C for 24 h” value was found to be 9.7%.
For `O=C(O)[C@H]1O[C@@H](Oc2cc3oc(-c4ccccc4)cc(=O)c3c(O)c2O)[C@H](O)[C@@H](O)[C@@H]1O` [Baicalin, baicalin], in data set [2] (0.5 g/kg), the Tmax came out at 2.13 ± 1.18 h. Moreover, in data set [2] (500 mg/kg), the AUC(0-inf) turned out to be 9.71 ± 0.709 µM·h, the AUC(0-t) was determined as 8.96 ± 2.08 µM·h, the Cmax came out at 787 ± 123 nM and the Tmax amounted to 2.57 h. This molecule also gave a half-life in data set [2] (500 mg/kg) of 3.11 ± 0.95 h. Besides, the “detected in the blood” value in data set [2] is “detected”. Moreover, in data set [1] (spiked concentration 3.9), the “Accuracy (RE, %) 25°C for 6 h” value is −5.7%; the “Accuracy (RE, %) Frozen for 30 days” value amounted to 6.7%; the “Accuracy (RE, %) 4°C for 24 h” value is reported as 3.8%. Also, in data set [1] (spiked concentration 62.5), the “Accuracy (RE, %) 25°C for 6 h” value was −5.3%; the “Accuracy (RE, %) Frozen for 30 days” value came out at 14.1%; the “Accuracy (RE, %) 4°C for 24 h” value stood at 14.8%. For the same molecule, in data set [1] (spiked concentration 500), the “Accuracy (RE, %) 25°C for 6 h” value is 1.1%; the “Accuracy (RE, %) Frozen for 30 days” value worked out at 4.9%; the “Accuracy (RE, %) 4°C for 24 h” value was 5.2%.
With `O=c1cc(-c2ccccc2)oc2cc(O)c(O)c(O)c12` [Baicalein, baicalein], the Tmax in data set [2] (0.5 g/kg) is 0.083 h. In data set [2] (500 mg/kg), the area under the curve AUC(0-inf) was determined as 0.119 ± 0.0338 µM·h, the AUC(0-t) stood at 0.0854 ± 0.026 µM·h, the peak concentration (Cmax) turned out to be 32.7 ± 15 nM and the Tmax worked out at 0.083 h. Besides, the half-life in data set [2] (500 mg/kg) was 6.85 ± 4.32 h. In data set [2], the “detected in the blood” value is on record as “detected”. For the same molecule, in data set [1] (spiked concentration 3.9), the “Accuracy (RE, %) 25°C for 6 h” value is 10.3%; the “Accuracy (RE, %) Frozen for 30 days” value is reported as −11.4%; the “Accuracy (RE, %) 4°C for 24 h” value stood at 12.3%. Besides, in data set [1] (spiked concentration 62.5), the “Accuracy (RE, %) 25°C for 6 h” value is listed as 9.9%; the “Accuracy (RE, %) Frozen for 30 days” value is on record as −14.5%; the “Accuracy (RE, %) 4°C for 24 h” value is on record as −14%. Besides, in data set [1] (spiked concentration 500), the “Accuracy (RE, %) 25°C for 6 h” value stood at 0.7%; the “Accuracy (RE, %) Frozen for 30 days” value is on record as 9%; the “Accuracy (RE, %) 4°C for 24 h” value is reported as 13.1%.
As to `CC1(C)[C@@H](O)CC[C@]2(C)[C@H]3C(=O)C=C4[C@@H]5C[C@@](C)(C(=O)O)CC[C@]5(C)CC[C@@]4(C)[C@]3(C)CC[C@@H]12` [GA, glycyrrhetinic acid], in data set [2] (0.5 g/kg), the peak level (Cmax) was 263 ± 87.3 nM and the time of peak concentration (Tmax) turned out to be 7.25 ± 5.5 h. Moreover, in data set [2] (500 mg/kg), the AUC(0-inf) is 3.3 ± 1.18 µM·h, the AUC(0-t) came to 3.3 ± 1.18 µM·h, the highest level (Cmax) was 263 ± 87.3 nM and the half-life is 4.77 ± 1.93 h. Also, in data set [1] (spiked concentration 3.9), the “Accuracy (RE, %) 25°C for 6 h” value is given as 2.1%; the “Accuracy (RE, %) Frozen for 30 days” value was found to be 6.9%; the “Accuracy (RE, %) 4°C for 24 h” value stood at 5.4%. In addition, in data set [1] (spiked concentration 62.5), the “Accuracy (RE, %) 25°C for 6 h” value worked out at 1.6%; the “Accuracy (RE, %) Frozen for 30 days” value amounted to 14.0%; the “Accuracy (RE, %) 4°C for 24 h” value was 12%. Besides, in data set [1] (spiked concentration 500), the “Accuracy (RE, %) 25°C for 6 h” value was 8.1%; the “Accuracy (RE, %) Frozen for 30 days” value was found to be 13.5%; the “Accuracy (RE, %) 4°C for 24 h” value was 14.6%.
Turning to `COc1cc(CCC(C)=O)ccc1O` [zingerone], in data set [1] (spiked concentration 3.9), the “Accuracy (RE, %) 25°C for 6 h” value is reported as 7.5%; the “Accuracy (RE, %) Frozen for 30 days” value was −5.9%; the “Accuracy (RE, %) 4°C for 24 h” value is recorded as 4.6%. Also, in data set [1] (spiked concentration 62.5), the “Accuracy (RE, %) 25°C for 6 h” value is listed as −8.6%; the “Accuracy (RE, %) Frozen for 30 days” value is recorded as −0.9%; the “Accuracy (RE, %) 4°C for 24 h” value is listed as −1%. Also, in data set [1] (spiked concentration 500), the “Accuracy (RE, %) 25°C for 6 h” value is −14.6%; the “Accuracy (RE, %) Frozen for 30 days” value came out at 12.7%; the “Accuracy (RE, %) 4°C for 24 h” value is 11.4%.
With `CC(C)=CCC[C@](C)(O)[C@H]1CC[C@]2(C)[C@@H]1[C@H](O)C[C@@H]1[C@@]3(C)CC[C@H](O[C@@H]4O[C@H](CO)[C@@H](O)[C@H](O)[C@H]4O[C@@H]4O[C@H](CO)[C@@H](O)[C@H](O)[C@H]4O)C(C)(C)[C@@H]3CC[C@]12C` [Rg3, ginsenoside Rg3], the figures for the “concentration in the PK study” value in data set [2] (time 5 min), in data set [2] (time 30 min) and in data set [2] (time 360 min) were 1.33±0.48, 3.74±3.73 and 1.61±0.53, respectively. In addition, the figures for the “Accuracy (RE, %) 25°C for 6 h” value in data set [1] (spiked concentration 0.488), in data set [1] (spiked concentration 6.25) and in data set [1] (spiked concentration 500) were 9.2%, 9.2% and −4.3%, respectively. Moreover, the “Accuracy (RE, %) Frozen for 30 days” value in data set [1] (spiked concentration 0.488) is 8.0%; in data set [1] (spiked concentration 6.25), 8.0%; in data set [1] (spiked concentration 500), 0.4%. In addition, the “Accuracy (RE, %) 4°C for 24 h” value in data set [1] (spiked concentration 0.488) amounted to 1.57%; in data set [1] (spiked concentration 6.25), 8.64%; in data set [1] (spiked concentration 500), 0.4%.
Take `COc1ccc(-c2coc3cc(O)ccc3c2=O)cc1` [Formononetin, formononetin]: the “Accuracy (RE, %) 25°C for 6 h” value in data set [1] (spiked concentration 3.9) was 8.0%; in data set [1] (spiked concentration 62.5) it was 11.8%; in data set [1] (spiked concentration 500), −10.9%. Besides, the “Accuracy (RE, %) Frozen for 30 days” value in data set [1] (spiked concentration 3.9) is 13.5%; in data set [1] (spiked concentration 62.5), 13%; in data set [1] (spiked concentration 500) it was 4.9%. Besides, the “Accuracy (RE, %) 4°C for 24 h” value is recorded as −8.9% in data set [1] (spiked concentration 3.9), 13.6% in data set [1] (spiked concentration 62.5) and 5% in data set [1] (spiked concentration 500).
Consider `CCCCC[C@H](O)CC(=O)CCc1ccc(O)c(OC)c1` [(6)-Gingerol, 6-gingernol], for which the “Accuracy (RE, %) 25°C for 6 h” value is given as 2.8% in data set [1] (spiked concentration 3.9), −2.3% in data set [1] (spiked concentration 62.5) and −1.0% in data set [1] (spiked concentration 500). In addition, the “Accuracy (RE, %) Frozen for 30 days” value in data set [1] (spiked concentration 3.9) is 4.4%; in data set [1] (spiked concentration 62.5) it was −12.1%; in data set [1] (spiked concentration 500) it was 1.2%. For the same molecule, the “Accuracy (RE, %) 4°C for 24 h” value is given as 2.6% in data set [1] (spiked concentration 3.9), −8.4% in data set [1] (spiked concentration 62.5) and 2% in data set [1] (spiked concentration 500).
`C[C@@H]1O[C@@H](OC[C@H]2O[C@@H](Oc3c(-c4ccc(O)c(O)c4)oc4cc(O)cc(O)c4c3=O)[C@H](O)[C@@H](O)[C@@H]2O)[C@H](O)[C@H](O)[C@H]1O` [rutin]: the entries for the “Accuracy (RE, %) 25°C for 6 h” value in data set [1] (spiked concentration 0.049), in data set [1] (spiked concentration 6.25) and in data set [1] (spiked concentration 50) were 13.2%, 3.1% and 6.3%, respectively. Moreover, the “Accuracy (RE, %) Frozen for 30 days” value was 8.3% in data set [1] (spiked concentration 0.049), 8.5% in data set [1] (spiked concentration 6.25) and 7.9% in data set [1] (spiked concentration 50). Moreover, the “Accuracy (RE, %) 4°C for 24 h” value is on record as 9.3% in data set [1] (spiked concentration 0.049), 12.7% in data set [1] (spiked concentration 6.25) and 12.1% in data set [1] (spiked concentration 50).
